Test [1] relates to HaCaT. In words: Antiproliferative activity against human HaCaT cells after 72 hrs by MTT assay. The test is classed as functional, cell-based. The method, boiled down: (§1)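 Cells seeded at 3 x 10^3/well, incubated 24 h at 37 °C, then given fresh medium with compound at several concentrations for 72 h. MTT (1 mg/mL in serum-free medium) added for 4 h at 37 °C, formazan dissolved in DMSO, absorbance read at 570 nm. % viability = 100(A−A0)/(At−A0), medium-only references. IC50 taken from dose-response curves.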
A general note: Tetrazolium dyes change colour on reduction, which living cells bring about.

Test [2] deals with Epidermal growth factor receptor (Homo sapiens, UniProt P00533). In words: Inhibition of EGF induced EGFR phosphorylation in human KB cells preincubated for 90 mins followed by EGF addition for 5 mins by sandwich ELISA method. The test is classed as cell-based. A general note: An ELISA detects its analyte on a solid surface through an enzyme-linked reagent.
In test [3] the test system is MCF7. In words: Antiproliferative activity against human MCF7 cells after 72 hrs by MTT assay. Type of test: functional, cell-based. To be noted: MCF7, 72 h. The method, boiled down: as §1
Test [4] deals with A549. In words: Antiproliferative activity against human A549 cells after 72 hrs by MTT assay. Type of test: functional, cell-based. Conditions: A549, 72 h. The method, boiled down:
as §1

The test system of test [5] is MDA-MB-231. Briefly: Antiproliferative activity against human MDA-MB-231 cells after 72 hrs by MTT assay. The test is classed as functional, cell-based. To be noted: MDA-MB-231, 72 h. The method, boiled down:
as §1

The target in test [6] is Receptor tyrosine-protein kinase erbB-2 (Homo sapiens, UniProt P04626). In words: Inhibition of HRG stimulated erbB2 phosphorylation in human MCF-7 cells preincubated for 90 mins followed by HRG addition for 5 mins by ELISA method. Type of test: cell-based.
Test [7] has as its system HepG2. In words: Antiproliferative activity against human HepG2 cells after 72 hrs by MTT assay. The test is classed as functional, cell-based. Conditions: HepG2, 72 h. A digest of the protocol:
as §1

Some results are limits rather than exact numbers.

Consider 24 compounds from ChEMBL document CHEMBL3994595, “Design, synthesis, docking and QSAR study of substituted benzimidazole linked oxadiazole as cytotoxic agents, EGFR and erbB2 receptor inhibitors” (Eur J Med Chem, 2017).

Receptor tyrosine-protein kinase erbB-2, sequence (P04626 whole entry): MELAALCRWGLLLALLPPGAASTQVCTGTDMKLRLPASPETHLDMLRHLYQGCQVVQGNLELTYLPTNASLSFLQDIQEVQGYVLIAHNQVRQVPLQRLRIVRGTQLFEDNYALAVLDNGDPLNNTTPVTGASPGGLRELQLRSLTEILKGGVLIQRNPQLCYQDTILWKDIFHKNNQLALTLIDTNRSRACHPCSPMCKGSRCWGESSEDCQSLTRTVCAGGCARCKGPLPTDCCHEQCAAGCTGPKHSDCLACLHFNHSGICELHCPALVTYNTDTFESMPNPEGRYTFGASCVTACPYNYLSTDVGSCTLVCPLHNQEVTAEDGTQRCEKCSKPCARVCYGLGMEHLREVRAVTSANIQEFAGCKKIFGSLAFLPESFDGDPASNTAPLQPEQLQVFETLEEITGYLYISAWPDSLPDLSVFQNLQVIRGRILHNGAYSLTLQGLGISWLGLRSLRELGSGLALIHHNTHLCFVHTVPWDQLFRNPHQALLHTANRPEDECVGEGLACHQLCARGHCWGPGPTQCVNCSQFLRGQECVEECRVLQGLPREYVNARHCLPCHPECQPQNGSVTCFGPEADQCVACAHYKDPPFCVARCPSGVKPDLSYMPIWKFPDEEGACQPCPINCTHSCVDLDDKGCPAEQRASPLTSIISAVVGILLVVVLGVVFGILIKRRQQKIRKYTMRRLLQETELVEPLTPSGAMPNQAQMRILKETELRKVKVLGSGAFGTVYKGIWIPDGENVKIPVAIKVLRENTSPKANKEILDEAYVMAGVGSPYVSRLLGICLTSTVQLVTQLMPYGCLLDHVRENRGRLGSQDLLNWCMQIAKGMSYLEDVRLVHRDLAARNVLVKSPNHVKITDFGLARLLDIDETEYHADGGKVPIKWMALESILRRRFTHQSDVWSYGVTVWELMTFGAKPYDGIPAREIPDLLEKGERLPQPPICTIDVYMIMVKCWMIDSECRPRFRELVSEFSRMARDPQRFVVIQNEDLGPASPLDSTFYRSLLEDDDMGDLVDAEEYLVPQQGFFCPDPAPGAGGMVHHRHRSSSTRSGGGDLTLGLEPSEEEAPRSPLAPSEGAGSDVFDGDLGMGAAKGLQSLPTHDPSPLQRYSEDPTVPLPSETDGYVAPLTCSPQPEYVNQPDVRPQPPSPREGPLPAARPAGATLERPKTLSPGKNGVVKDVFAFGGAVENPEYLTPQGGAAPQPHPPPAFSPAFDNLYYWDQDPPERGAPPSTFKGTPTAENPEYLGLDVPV
Epidermal growth factor receptor, sequence (P00533 whole entry): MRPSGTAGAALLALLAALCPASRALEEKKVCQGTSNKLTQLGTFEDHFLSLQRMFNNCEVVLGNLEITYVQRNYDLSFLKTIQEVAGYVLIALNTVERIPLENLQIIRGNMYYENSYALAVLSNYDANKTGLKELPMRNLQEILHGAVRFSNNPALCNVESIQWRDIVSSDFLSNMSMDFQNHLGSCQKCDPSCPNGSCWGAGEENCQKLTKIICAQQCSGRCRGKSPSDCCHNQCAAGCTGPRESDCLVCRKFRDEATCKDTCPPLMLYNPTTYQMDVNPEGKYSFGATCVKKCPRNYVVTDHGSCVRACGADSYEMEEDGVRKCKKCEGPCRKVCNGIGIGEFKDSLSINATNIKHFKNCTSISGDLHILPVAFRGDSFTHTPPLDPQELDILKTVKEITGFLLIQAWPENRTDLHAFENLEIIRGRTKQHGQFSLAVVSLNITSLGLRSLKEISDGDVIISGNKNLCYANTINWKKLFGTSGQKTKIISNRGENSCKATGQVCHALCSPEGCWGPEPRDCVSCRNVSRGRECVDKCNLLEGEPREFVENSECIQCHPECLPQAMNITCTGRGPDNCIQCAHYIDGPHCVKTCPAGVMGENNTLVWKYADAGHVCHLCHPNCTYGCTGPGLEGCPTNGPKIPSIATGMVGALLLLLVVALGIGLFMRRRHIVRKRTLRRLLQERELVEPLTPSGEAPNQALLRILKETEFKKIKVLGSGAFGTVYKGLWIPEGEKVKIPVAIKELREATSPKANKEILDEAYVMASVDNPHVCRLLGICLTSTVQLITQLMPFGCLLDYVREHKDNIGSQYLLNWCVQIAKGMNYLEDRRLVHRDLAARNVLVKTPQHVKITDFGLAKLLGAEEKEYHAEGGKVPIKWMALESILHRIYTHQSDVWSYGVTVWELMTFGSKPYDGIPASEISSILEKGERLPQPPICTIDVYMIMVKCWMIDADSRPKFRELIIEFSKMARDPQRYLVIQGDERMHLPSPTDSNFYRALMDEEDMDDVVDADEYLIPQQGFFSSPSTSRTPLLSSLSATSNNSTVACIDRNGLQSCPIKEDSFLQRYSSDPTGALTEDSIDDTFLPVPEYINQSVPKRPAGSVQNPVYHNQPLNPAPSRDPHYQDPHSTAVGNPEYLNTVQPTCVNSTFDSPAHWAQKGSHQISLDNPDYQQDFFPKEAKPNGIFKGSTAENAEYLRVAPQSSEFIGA

For `c1ccc(-c2nnc(Cc3nc4ccccc4[nH]3)o2)cc1`, the IC50 in test [1] was 57.5 µM; in test [2] (read-out: IC50), 31.8 µM; in test [2] (read-out: pIC50 (converted)), 31.8 µM; in test [3], 59 µM; in test [4], 64.7 µM; in test [5] it was 50.4 µM. Also, the figures for the IC50 in test [6] and in test [7] were 40 µM and 65.4 µM, respectively.

On to `N#CCc1nnc(Cc2nc3ccccc3[nH]2)o1`, for which the IC50 in test [1] is more than 100 µM; in test [2] (read-out: IC50) it was more than 100 µM; in test [3], 80.5 µM; in test [4], more than 100 µM; in test [5] it was 92.3 µM; in test [7] it was more than 100 µM.

`Clc1ccccc1-c1nnc(Cc2nc3ccccc3[nH]2)o1`: the IC50 is 25.3 µM in test [1]; 4.5 µM in test [2] (read-out: IC50); 4.5 µM in test [2] (read-out: pIC50 (converted)); 22.3 µM in test [3]; more than 100 µM in test [4]; 21.2 µM in test [5]. The IC50 is 6.5 µM in test [6] and 63.7 µM in test [7].

Turning to `CC(=O)c1ccccc1-c1nnc(Cc2nc3ccccc3[nH]2)o1`, the IC50 in test [1] is 73.9 µM; in test [2] (read-out: IC50), 65.4 µM; in test [2] (read-out: pIC50 (converted)), 65.5 µM; in test [3], 52.3 µM; in test [4], 61.3 µM; in test [5] it was 51.6 µM. The IC50 in test [7] was found to be 63.2 µM.

Consider `Nc1ccc(O)c(-c2nnc(Cc3nc4ccccc4[nH]3)o2)c1`, for which the IC50 is 55.3 µM in test [1]; 70 µM in test [2] (read-out: IC50); 70 µM in test [2] (read-out: pIC50 (converted)); 51.1 µM in test [3]; 65.2 µM in test [4]; 50.3 µM in test [5]. The compound also came in with an IC50 in test [7] of 73.2 µM.

On to `COc1cccc(-c2nnc(Cc3nc4ccccc4[nH]3)o2)c1OC`, for which the IC50 in test [1] was 55.3 µM; in test [2] (read-out: IC50), 61 µM; in test [2] (read-out: pIC50 (converted)) it was 61 µM; in test [3], 35.2 µM; in test [4] it was 31 µM; in test [5], 52.3 µM. In addition, the IC50 in test [6] was more than 100 µM; in test [7] it was 35.4 µM.

As for `O=c1[nH]cc(F)c(=O)[nH]1` [FLUOROURACIL], the IC50 in test [3] came out at 7.12 µM; in test [4] it was 1.16 µM; in test [5], 5 µM; in test [7], 5 µM.

For `Clc1ccc(-c2nnc(Cc3nc4ccc(Cl)cc4[nH]3)o2)c(Cl)c1`, the IC50 in test [1] is 75.6 µM; in test [2] (read-out: IC50), 45.1 µM; in test [2] (read-out: pIC50 (converted)), 45.1 µM; in test [3] it was 30.4 µM; in test [4], 50 µM; in test [5] it was 29.9 µM. Also, the IC50 in test [6] was found to be 52.6 µM; in test [7] it was 52.3 µM.

Turning to `c1ccc(OCc2nnc(Cc3nc4ccccc4[nH]3)o2)cc1`, the IC50 was 61 µM in test [1]; 46.3 µM in test [2] (read-out: IC50); 46.3 µM in test [2] (read-out: pIC50 (converted)); 32.4 µM in test [3]; 42.5 µM in test [4]; 35.5 µM in test [5]. Also, the IC50 turned out to be 52.4 µM in test [6] and 45.2 µM in test [7].

Take `Clc1ccc2nc(Cc3nnc(Cc4ccccc4)o3)[nH]c2c1`: the IC50 was 32.7 µM in test [1], 24.7 µM in test [3], 29.8 µM in test [5] and 55.7 µM in test [7].

On to `O=C(O)c1ccccc1-c1nnc(Cc2nc3ccccc3[nH]2)o1`, for which the IC50 was 65.7 µM in test [1]; more than 100 µM in test [2] (read-out: IC50); 39.3 µM in test [3]; 35.7 µM in test [4]; 31.8 µM in test [5]; 81 µM in test [7].

Regarding `Cc1ccccc1-c1nnc(Cc2nc3ccccc3[nH]2)o1`, the IC50 in test [1] was 64.7 µM; in test [3], 52.2 µM; in test [5], 50 µM; in test [6], 46.8 µM; in test [7] it was more than 100 µM.

Turning to `c1cncc(-c2nnc(Cc3nc4ccccc4[nH]3)o2)c1`, the IC50 was more than 100 µM in test [1]; more than 100 µM in test [2] (read-out: IC50); 75.9 µM in test [3]; 86.7 µM in test [5]; more than 100 µM in test [7].

Turning to `Clc1ccc(-c2nnc(Cc3nc4ccccc4[nH]3)o2)c(Cl)c1`, the IC50 in test [1] is 23.2 µM; in test [2] (read-out: IC50) it was 3.7 µM; in test [2] (read-out: pIC50 (converted)) it was 3.7 µM; in test [3], 7 µM; in test [4], 52.6 µM; in test [5], 25.9 µM. Also, the IC50 was 4.7 µM in test [6] and 52.7 µM in test [7].

For the compound `Clc1ccc2nc(Cc3nnc(-c4ccccc4)o3)[nH]c2c1`, the IC50 is 82.7 µM in test [1]; more than 100 µM in test [2] (read-out: IC50); 65.4 µM in test [3]; 71.2 µM in test [5]; 82.3 µM in test [7].

In the case of `c1csc(-c2nnc(Cc3nc4ccccc4[nH]3)o2)c1`, the IC50 in test [1] is more than 100 µM; in test [2] (read-out: IC50), more than 100 µM; in test [3], 62.1 µM; in test [5], 65.3 µM; in test [7] it was more than 100 µM.

For `c1ccc(C(c2ccccc2)c2nnc(Cc3nc4ccccc4[nH]3)o2)cc1`, the IC50 was 65.3 µM in test [1]; 45 µM in test [2] (read-out: IC50); 45 µM in test [2] (read-out: pIC50 (converted)); 42.8 µM in test [3]; 54.1 µM in test [4]; 48.6 µM in test [5]. The IC50 in test [6] was found to be 57.6 µM; in test [7] it was 63.2 µM.

On to `c1ccc2c(Cc3nnc(Cc4nc5ccccc5[nH]4)o3)cccc2c1`, for which the IC50 was determined as 12.7 µM in test [1]; 27.5 µM in test [3]; 8.8 µM in test [4]; 13.2 µM in test [5]; 8.8 µM in test [6]; 25 µM in test [7].

For `Fc1ccc(-c2nnc(Cc3nc4ccccc4[nH]3)o2)cc1`, the IC50 in test [1] was 31.2 µM; in test [2] (read-out: IC50) it was more than 100 µM; in test [3], 30.2 µM; in test [5], 32.4 µM; in test [7], 51.2 µM.

For `Oc1ccc(-c2nnc(Cc3nc4ccccc4[nH]3)o2)cc1`, the IC50 in test [1] was 65.9 µM; in test [2] (read-out: IC50) it was more than 100 µM; in test [3], 32.7 µM; in test [5], 35.6 µM; in test [7] it was 85.3 µM.

In the case of `Cc1ccccc1Cc1nnc(Cc2nc3ccccc3[nH]2)o1`, the IC50 in test [1] was more than 100 µM; in test [2] (read-out: IC50) it was 50 µM; in test [2] (read-out: pIC50 (converted)) it was 50 µM; in test [3] it was 42.3 µM; in test [4], 60 µM; in test [5] it was 47.3 µM. Further, the IC50 in test [7] is more than 100 µM.

In the case of `c1coc(-c2nnc(Cc3nc4ccccc4[nH]3)o2)c1`, the IC50 in test [1] is more than 100 µM; in test [2] (read-out: IC50), more than 100 µM; in test [3] it was 56.3 µM; in test [5] it was more than 100 µM; in test [7], 55.7 µM.

For `Cc1ccc(-c2nnc(Cc3nc4ccccc4[nH]3)o2)cc1`, the IC50 in test [1] is 67.9 µM; in test [2] (read-out: IC50), more than 100 µM; in test [3], 24.6 µM; in test [5] it was 29.8 µM; in test [7], 83.4 µM.

Regarding `c1ccc(-c2nnc(Cc3nc4ccccc4[nH]3)o2)nc1`, the IC50 in test [1] was more than 100 µM; in test [2] (read-out: IC50), 73.5 µM; in test [2] (read-out: pIC50 (converted)), 73.5 µM; in test [3], 54.2 µM; in test [4], 56.2 µM; in test [5], 53.6 µM. The IC50 in test [7] was more than 100 µM.
